Data taken from PubChem BioAssay.
Active and inactive are the calls of the source.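 Rule for the calls, unless noted: active = current rise at least 3 SD above the untreated control mean in each of two repeat wells; inactive = the rest.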

Biological target: Potassium voltage-gated channel subfamily KQT member 2 (Rattus norvegicus) (UniProt O88943)
Test: rat KCNQ2 channel potentiation, selectivity assay for KCNQ1 potentiator project, KCNQ2-CHO-K1 cells (AID 493009;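 active = mean duplicate potentiation above the buffer control mean plus 5 SD of buffer wells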;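 note: assay conditions were tuned for KCNQ1 rather than KCNQ2 modulators; signal is max minus min fluorescence divided by baseline after thallium stimulus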)
Conditions: FluxOR thallium flux fluorescence, at 10 µM; stronger effect = higher value, scaled: buffer 0, activator control 100

Sequence of Potassium voltage-gated channel subfamily KQT member 2 (Rattus norvegicus) (O88943 whole entry, looked up): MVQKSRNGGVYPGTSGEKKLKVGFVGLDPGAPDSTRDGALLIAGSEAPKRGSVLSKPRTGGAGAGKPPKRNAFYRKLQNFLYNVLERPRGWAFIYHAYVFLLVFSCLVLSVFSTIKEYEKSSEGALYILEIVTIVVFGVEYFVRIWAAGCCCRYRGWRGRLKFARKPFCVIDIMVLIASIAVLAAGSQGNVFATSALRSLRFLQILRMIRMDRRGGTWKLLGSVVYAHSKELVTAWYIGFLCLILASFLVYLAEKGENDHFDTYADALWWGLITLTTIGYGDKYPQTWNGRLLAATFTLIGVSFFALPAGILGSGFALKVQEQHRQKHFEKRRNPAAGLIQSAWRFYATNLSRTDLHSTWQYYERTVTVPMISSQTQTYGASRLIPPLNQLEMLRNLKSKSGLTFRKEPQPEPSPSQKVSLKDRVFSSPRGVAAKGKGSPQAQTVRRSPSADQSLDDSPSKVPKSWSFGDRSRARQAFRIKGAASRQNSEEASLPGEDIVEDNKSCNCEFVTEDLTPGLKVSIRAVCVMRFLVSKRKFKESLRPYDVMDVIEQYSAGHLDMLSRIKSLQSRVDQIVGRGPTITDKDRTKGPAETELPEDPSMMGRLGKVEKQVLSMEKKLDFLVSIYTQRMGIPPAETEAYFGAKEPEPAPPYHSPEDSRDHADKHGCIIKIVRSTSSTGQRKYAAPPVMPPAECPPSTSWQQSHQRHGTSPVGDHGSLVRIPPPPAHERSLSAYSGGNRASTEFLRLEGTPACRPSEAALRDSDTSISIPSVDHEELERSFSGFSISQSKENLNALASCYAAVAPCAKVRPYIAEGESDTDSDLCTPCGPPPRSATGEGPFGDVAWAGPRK

Which outcome does the source give for `Cc1cc(Br)ccc1OCC(=O)NNC(=O)c1cnccn1` here?
Its outcome is “inactive”.

With `COCCCn1c(=S)[nH]c2sc3c(c2c1=O)CCCC3` as the compound, how does the potentiation read?
Its potentiation is 346% (active).

`CN(C)CC(CCCCC(CN(C)C)C(=O)c1ccccc1)C(=O)c1ccccc1` (stereo not given) was tested. Which outcome did it give?
The outcome was “inactive”.

For `COc1cc(/C=N/NC(=O)c2ccoc2C)ccc1OCCN1CCCCC1`, which outcome is on record?
The outcome was “inactive”.

How did the outcome turn out when `Cc1ccc2nc(NC(=O)c3ccc(Br)o3)sc2c1` was run?
Its outcome is “inactive”.

`O=C(Nc1nnc(C2=COCCO2)o1)c1ccc(Br)cc1` was tested. Which potentiation did it give?
The potentiation was 169% (active).

Which potentiation does the source give for `CCCOc1ccc(-c2c(=O)n(O)c3ccccc3[n+]2[O-])cc1` here?
The potentiation was 243% (active).

For `COn1c(SCc2ccc(C)cc2C)nc2ccccc2c1=O`, which outcome is on record?
The outcome was “inactive”.

With `CCCc1nc(SCC(=O)Nc2cc(Cl)ccc2OC)c2c(=O)n(C)c(=O)n(C)c2n1` as the compound, how does the outcome read?
Its outcome is “inactive”.

With `Cc1ccc(C(=O)COC(=O)COc2ccccc2C)cc1` as the compound, how does the outcome read?
The outcome was “inactive”.

`Cc1cccc(NC(=O)C(=O)NNC(=O)c2ccc(C(C)(C)C)cc2)c1` was tested. Which potentiation did it give?
Its potentiation is 483% (active).

With `O=C(COc1ccc(Cl)cc1)NNC(=O)C(=O)NC1CCCCC1` as the compound, how does the potentiation read?
Its potentiation is 158% (active).

For `CCn1c(SCC(=O)NC(=O)NCc2ccco2)nc2sc(C)c(C)c2c1=O`, which potentiation is on record?
The potentiation was 173% (active).

With `O=C(CCC(=O)N1CCOc2ccc(Cl)cc21)NCCN1CCOCC1` as the compound, how does the outcome read?
The outcome was “inactive”.

With `Oc1c(CN2CCN(c3ccccn3)CC2)cc(Cl)c2cccnc12` as the compound, how does the potentiation read?
The potentiation was 172% (active).

For `CC(=O)Nc1cccc(/C(C)=N/NC(=O)c2ccc(Cl)cc2Cl)c1`, which outcome is on record?
Its outcome is “inactive”.

For `CC(C)OC(=O)c1c(NS(=O)(=O)c2ccccc2)sc2c1CCCC2`, which potentiation is on record?
Its potentiation is 338% (active).

With `C/C(=N\NC(=O)c1cc2ccccc2cc1O)c1cc2ccccc2o1` as the compound, how does the potentiation read?
The potentiation was 746% (active).

`C=CCn1c(O)c(N=NC(=S)Nc2cccc(C)c2)c2ccccc21` was tested. Which potentiation did it give?
The potentiation was 286% (active).

For `CCC(C(=O)OCC(=O)NC(=O)NC(C)(C)C)c1ccccc1` (stereo not given), which outcome is on record?
Its outcome is “inactive”.

Which outcome does the source give for `O=c1c2cccnc2n(-c2ccccc2)n1Cc1ccc(Cl)cc1` here?
Its outcome is “inactive”.

With `Cc1ccc(C(=O)N/C(=C\c2ccc(-c3ccccc3[N+](=O)[O-])o2)C(=O)NCCCN2CCOCC2)cc1` as the compound, how does the outcome read?
The outcome was “inactive”.

`COc1ccccc1CNC(=O)COC(=O)c1nccnc1N` was tested. Which outcome did it give?
The outcome was “inactive”.

Which potentiation does the source give for `COc1ccc(-n2cc(-c3ccccc3)c3c(=S)nc[nH]c32)cc1` here?
Its potentiation is 172% (active).

With `COc1cc2c(cc1OC)CN(C(=O)CNC(=O)c1ccc(OC(F)F)cc1)CC2` as the compound, how does the outcome read?
Its outcome is “inactive”.

Which outcome does the source give for `O=C(CC1(O)C(=O)N(C/C=C/c2ccccc2)c2ccccc21)c1ccccn1` (stereo not given) here?
Its outcome is “inactive”.

How did the potentiation turn out when `O=C(NC(=S)N1CCc2ccccc21)c1ccccc1` was run?
Its potentiation is 366% (active).

For `NNC(=O)c1sccc1OCc1ccc(Cl)cc1Cl`, which outcome is on record?
The outcome was “inactive”.

How did the outcome turn out when `CN(C(=O)c1ccco1)c1nnc(-c2ccc(F)cc2)s1` was run?
The outcome was “inactive”.

With `O=c1cc(-c2ccccc2)nc2c(-c3ccccc3)c(C(F)(F)F)[nH]n12` as the compound, how does the potentiation read?
The potentiation was 591% (active).

Which potentiation does the source give for `COc1ccccc1NS(=O)(=O)c1cc(NC(=O)c2cnccn2)ccc1N1CCOCC1` here?
Its potentiation is 248% (active).

Which outcome does the source give for `O=C(NCc1cccs1)C1CC(c2ccccc2O)=NO1` (stereo not given) here?
Its outcome is “inactive”.

With `O=C(Nc1nc(=O)c2ccccc2s1)c1ccc(Cl)cc1` as the compound, how does the potentiation read?
The potentiation was 242% (active).

`COc1ccc(CNC(=O)CNC(C)c2ccc(F)cc2)cc1` (stereo not given) was tested. Which outcome did it give?
The outcome was “inactive”.

For `Cc1ccccc1NC1=NC(=S)N(c2ccccc2)C12CCCCC2`, which potentiation is on record?
The potentiation was 156% (active).

How did the outcome turn out when `Oc1c(Cl)cc(Cl)cc1/C=N/c1nccs1` was run?
The outcome was “inactive”.

Which potentiation does the source give for `S=c1[nH]nc(-c2ccco2)n1/N=C/c1ccc(Cl)c(Cl)c1` here?
The potentiation was 145% (active).

`CC(=O)Nc1c2c(nn1-c1ccc(C)cc1)CS(=O)(=O)C2` was tested. Which outcome did it give?
Its outcome is “inactive”.

For `Cc1ccc(S(=O)(=O)Nc2cc(C(F)(F)F)ccc2N2CCOCC2)c(C)c1`, which outcome is on record?
Its outcome is “inactive”.

With `CNc1ccccc1C(=O)OC(C)C(=O)Nc1ccc(Cl)cn1` (stereo not given) as the compound, how does the outcome read?
The outcome was “inactive”.

Biological target: Potassium voltage-gated channel subfamily KQT member 1 (Homo sapiens) (UniProt P51787)
Test: KCNQ1 channel current potentiators, confirmation, orthogonal assay for KCNQ1 potentiator project, IonWorks patch clamp, KCNQ1-CHO cells (AID 493184)
Conditions: automated patch clamp current, at 10 µM; stronger effect = higher value
Procedure, shortened: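 assay system = KCNQ1-expressing CHO cells | medium = external bath solution at pH 7.4 | probe or stimulus = 2,000 ms depolarization, -90 to +40 mV | compound dosing = 10 µM final, single point | measured by = automated voltage clamp, amphotericin B perforated patch | measure = percent current increase versus pre-compound level | replication = duplicates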

Sequence of Potassium voltage-gated channel subfamily KQT member 1 (Homo sapiens) (P51787 whole entry, looked up): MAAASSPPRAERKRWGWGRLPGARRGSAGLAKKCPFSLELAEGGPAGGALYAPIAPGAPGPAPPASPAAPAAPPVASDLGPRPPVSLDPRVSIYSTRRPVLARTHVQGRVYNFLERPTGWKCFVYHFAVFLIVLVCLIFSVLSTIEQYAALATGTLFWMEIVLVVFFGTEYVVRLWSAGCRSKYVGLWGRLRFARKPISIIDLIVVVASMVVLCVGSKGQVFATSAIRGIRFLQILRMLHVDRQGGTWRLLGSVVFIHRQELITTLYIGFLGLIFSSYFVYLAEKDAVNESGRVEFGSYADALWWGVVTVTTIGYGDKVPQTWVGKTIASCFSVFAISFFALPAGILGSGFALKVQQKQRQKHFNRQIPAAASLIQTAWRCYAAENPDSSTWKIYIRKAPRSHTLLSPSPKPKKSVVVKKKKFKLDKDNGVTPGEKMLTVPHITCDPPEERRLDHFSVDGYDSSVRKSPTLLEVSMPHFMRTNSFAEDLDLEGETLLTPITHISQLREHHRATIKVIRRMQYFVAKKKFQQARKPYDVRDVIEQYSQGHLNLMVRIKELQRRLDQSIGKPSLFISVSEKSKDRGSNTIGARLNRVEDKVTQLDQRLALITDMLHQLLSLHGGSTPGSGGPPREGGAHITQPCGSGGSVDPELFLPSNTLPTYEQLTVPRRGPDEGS

For `Cc1cc(Br)ccc1OCC(=O)NNC(=O)c1cnccn1`, which outcome is on record?
The outcome was “inactive”.

How did the outcome turn out when `COCCCn1c(=S)[nH]c2sc3c(c2c1=O)CCCC3` was run?
Its outcome is “inactive”.

`CN(C)CC(CCCCC(CN(C)C)C(=O)c1ccccc1)C(=O)c1ccccc1` (stereo not given) was tested. Which outcome did it give?
Its outcome is “inactive”.

For `COc1cc(/C=N/NC(=O)c2ccoc2C)ccc1OCCN1CCCCC1`, which outcome is on record?
The outcome was “inactive”.

For `Cc1ccc2nc(NC(=O)c3ccc(Br)o3)sc2c1`, which outcome is on record?
Its outcome is “inactive”.

For `O=C(Nc1nnc(C2=COCCO2)o1)c1ccc(Br)cc1`, which outcome is on record?
Its outcome is “inactive”.

Which outcome does the source give for `CCCOc1ccc(-c2c(=O)n(O)c3ccccc3[n+]2[O-])cc1` here?
The outcome was “inactive”.

Which outcome does the source give for `COn1c(SCc2ccc(C)cc2C)nc2ccccc2c1=O` here?
The outcome was “inactive”.

With `CCCc1nc(SCC(=O)Nc2cc(Cl)ccc2OC)c2c(=O)n(C)c(=O)n(C)c2n1` as the compound, how does the outcome read?
The outcome was “inactive”.

How did the outcome turn out when `Cc1ccc(C(=O)COC(=O)COc2ccccc2C)cc1` was run?
The outcome was “inactive”.

`Cc1cccc(NC(=O)C(=O)NNC(=O)c2ccc(C(C)(C)C)cc2)c1` was tested. Which outcome did it give?
The outcome was “inactive”.

`O=C(COc1ccc(Cl)cc1)NNC(=O)C(=O)NC1CCCCC1` was tested. Which outcome did it give?
The outcome was “inactive”.

`CCn1c(SCC(=O)NC(=O)NCc2ccco2)nc2sc(C)c(C)c2c1=O` was tested. Which outcome did it give?
The outcome was “inactive”.

How did the outcome turn out when `O=C(CCC(=O)N1CCOc2ccc(Cl)cc21)NCCN1CCOCC1` was run?
Its outcome is “inactive”.

With `Oc1c(CN2CCN(c3ccccn3)CC2)cc(Cl)c2cccnc12` as the compound, how does the outcome read?
The outcome was “inactive”.

With `CC(=O)Nc1cccc(/C(C)=N/NC(=O)c2ccc(Cl)cc2Cl)c1` as the compound, how does the outcome read?
The outcome was “inactive”.

How did the outcome turn out when `CC(C)OC(=O)c1c(NS(=O)(=O)c2ccccc2)sc2c1CCCC2` was run?
Its outcome is “inactive”.

With `C/C(=N\NC(=O)c1cc2ccccc2cc1O)c1cc2ccccc2o1` as the compound, how does the outcome read?
The outcome was “inactive”.

Which outcome does the source give for `C=CCn1c(O)c(N=NC(=S)Nc2cccc(C)c2)c2ccccc21` here?
Its outcome is “inactive”.

`CCC(C(=O)OCC(=O)NC(=O)NC(C)(C)C)c1ccccc1` (stereo not given) was tested. Which outcome did it give?
Its outcome is “inactive”.

Which outcome does the source give for `O=c1c2cccnc2n(-c2ccccc2)n1Cc1ccc(Cl)cc1` here?
The outcome was “inactive”.

`Cc1ccc(C(=O)N/C(=C\c2ccc(-c3ccccc3[N+](=O)[O-])o2)C(=O)NCCCN2CCOCC2)cc1` was tested. Which outcome did it give?
The outcome was “inactive”.

`COc1ccccc1CNC(=O)COC(=O)c1nccnc1N` was tested. Which outcome did it give?
Its outcome is “inactive”.

How did the outcome turn out when `COc1ccc(-n2cc(-c3ccccc3)c3c(=S)nc[nH]c32)cc1` was run?
The outcome was “inactive”.

How did the outcome turn out when `COc1cc2c(cc1OC)CN(C(=O)CNC(=O)c1ccc(OC(F)F)cc1)CC2` was run?
Its outcome is “inactive”.

`O=C(CC1(O)C(=O)N(C/C=C/c2ccccc2)c2ccccc21)c1ccccn1` (stereo not given) was tested. Which outcome did it give?
Its outcome is “inactive”.

For `O=C(NC(=S)N1CCc2ccccc21)c1ccccc1`, which outcome is on record?
The outcome was “inactive”.

`NNC(=O)c1sccc1OCc1ccc(Cl)cc1Cl` was tested. Which outcome did it give?
The outcome was “inactive”.

Which outcome does the source give for `CN(C(=O)c1ccco1)c1nnc(-c2ccc(F)cc2)s1` here?
Its outcome is “inactive”.

How did the outcome turn out when `O=c1cc(-c2ccccc2)nc2c(-c3ccccc3)c(C(F)(F)F)[nH]n12` was run?
The outcome was “inactive”.

Which outcome does the source give for `COc1ccccc1NS(=O)(=O)c1cc(NC(=O)c2cnccn2)ccc1N1CCOCC1` here?
Its outcome is “inactive”.

Which outcome does the source give for `O=C(NCc1cccs1)C1CC(c2ccccc2O)=NO1` (stereo not given) here?
The outcome was “inactive”.

For `O=C(Nc1nc(=O)c2ccccc2s1)c1ccc(Cl)cc1`, which outcome is on record?
The outcome was “inactive”.

For `COc1ccc(CNC(=O)CNC(C)c2ccc(F)cc2)cc1` (stereo not given), which outcome is on record?
The outcome was “inactive”.

With `Cc1ccccc1NC1=NC(=S)N(c2ccccc2)C12CCCCC2` as the compound, how does the outcome read?
Its outcome is “inactive”.

How did the outcome turn out when `Oc1c(Cl)cc(Cl)cc1/C=N/c1nccs1` was run?
Its outcome is “inactive”.

With `S=c1[nH]nc(-c2ccco2)n1/N=C/c1ccc(Cl)c(Cl)c1` as the compound, how does the outcome read?
Its outcome is “inactive”.

How did the outcome turn out when `CC(=O)Nc1c2c(nn1-c1ccc(C)cc1)CS(=O)(=O)C2` was run?
Its outcome is “inactive”.

How did the outcome turn out when `Cc1ccc(S(=O)(=O)Nc2cc(C(F)(F)F)ccc2N2CCOCC2)c(C)c1` was run?
The outcome was “inactive”.

Which outcome does the source give for `CNc1ccccc1C(=O)OC(C)C(=O)Nc1ccc(Cl)cn1` (stereo not given) here?
Its outcome is “inactive”.
